# PAD4 inh: PAD4 (human) enzyme inhibition; Q9UM07; recombinant PAD4, RCA probe fluorescence polarization; inhibition, % at 6.36 µM; hit rate 0.41% among 330,000; AID 485272;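 active means percent inhibition above a cutoff equal to the mean of all tested compounds plus 3 SD, cut at about 15% in these data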;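 further: 0% = PAD4 with RCA probe and DMSO and 100% = probe without PAD4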
# Target sequence (Q9UM07 whole entry, looked up): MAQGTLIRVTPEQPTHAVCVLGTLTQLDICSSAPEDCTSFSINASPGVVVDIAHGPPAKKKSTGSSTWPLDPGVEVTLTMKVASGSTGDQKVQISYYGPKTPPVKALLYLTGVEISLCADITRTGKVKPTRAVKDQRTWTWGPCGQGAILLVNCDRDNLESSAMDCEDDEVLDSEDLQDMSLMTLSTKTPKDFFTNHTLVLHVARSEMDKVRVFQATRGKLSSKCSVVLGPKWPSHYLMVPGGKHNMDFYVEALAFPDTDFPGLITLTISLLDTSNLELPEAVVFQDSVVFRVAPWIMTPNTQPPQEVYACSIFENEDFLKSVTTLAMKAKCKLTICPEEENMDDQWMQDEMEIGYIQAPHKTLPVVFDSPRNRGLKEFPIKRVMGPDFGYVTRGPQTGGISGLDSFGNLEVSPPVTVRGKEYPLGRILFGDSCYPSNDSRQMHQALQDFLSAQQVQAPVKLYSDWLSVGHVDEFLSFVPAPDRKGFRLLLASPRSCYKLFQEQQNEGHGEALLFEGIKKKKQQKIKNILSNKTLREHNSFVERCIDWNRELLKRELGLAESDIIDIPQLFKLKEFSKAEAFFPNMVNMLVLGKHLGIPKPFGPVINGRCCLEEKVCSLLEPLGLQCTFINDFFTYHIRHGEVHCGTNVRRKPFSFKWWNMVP
# UCH37 DUB inh: human UCH37 deubiquitinating enzyme inhibition; purified proteasome/UCH37, Ub-AMC cleavage fluorescence; inhibition, % (concentration not given with the values); hit rate 0.33% among 330,000;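 active means mean inhibition over replicate wells above about 20%, limit read from the data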;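 further: 0% = compound-free wells with enzyme and 100% = wells lacking proteasome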
#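 Assay system: Proteasome-bound UCH37. Buffer or medium: pH 7.4 Tris-HCl (50 mM) with ovalbumin, ATP-MgCl2, DTT. Incubation: 30 min preincubation with enzyme, 25 min cleavage at room temperature. Measured by: fluorescence, ex 355 nm, em 460 nm. Read-out basis: percent inhibition. Control set: wells without proteasome as full block, compound-free enzyme plus substrate as uninhibited.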
# HKDC1 inh: HKDC1 (human) hexokinase inhibition | recombinant HKDC1, G6PDH/diaphorase resazurin coupled fluorescence | hit rate 0.16% among 340,000 | inhibition, % at 20 µM;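 active means inhibition above about 35% when tested at 20 µM, limit read from the data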;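 further: plate controls were DMSO wells with enzyme for no effect and DMSO wells lacking enzyme for full effect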
#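 Test system: recombinant HKDC1 (HK5) hexokinase enzyme, produced in-house; Amount: enzyme 5 µg/mL final; Buffer or medium: Tris pH 8.0 buffer with MgCl2, Tween-20, BSA, BME; Reagent: glucose and ATP substrates; Doses: 20 µM test compound, 1% DMSO; Incubation: 90 min reaction incubation at room temperature, dark; Detection: resorufin fluorescence at 613 nm.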
# TDP2 absorb: TDP2 (human) inhibition, absorbance primary screen; O95551; recombinant TDP2, T5PNP hydrolysis, p-nitrophenol absorbance 415 nm; inhibition, % at 12.8 µM; hit rate 0.34% among 370,000; AID 720702;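 active means inhibition above the mean of all tested compounds plus 3 SD, set per campaign, cut at about 25% in these data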;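 further: 0% = DMSO with enzyme and 100% = buffer with substrate but no TDP2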
#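 Assay system: Recombinant human TDP2 | Quantity: 120 nM TDP2 per well | Incubation: 2 h at 37 °C | Signal: Epi absorbance | Evaluation: Percent inhibition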
# CTSL1 counter: counter-screen for PFM18AAP inhibitors: inhibitors of F. hepatica cathepsin L1 | recombinant F. hepatica cathepsin L1, Z-Leu-Arg-MCA fluorescence | hit rate 0.49% among 300,000 | inhibition, % at 5.96 µM;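 active means inhibition above the mean of all tested compounds plus 3 SD, set per screening campaign, cut at about 17% in these data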;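 further: 0% = plate median of test compound wells and 100% = 1 µM Z-Phe-Ala-diazomethylketone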
# GSTO1 counter: GSTO1 inhibition, counter-screen for RBBP9 inhibitors; P78417; inhibition, % at 5.96 µM; hit rate 1.1% among 300,000; recombinant GSTO1, activity-based probe fluorescence polarization;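 active means inhibition above the campaign mean inhibition plus 3 SD, cut at about 35% in these data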;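 further: 0% = GSTO1-1 with DMSO and 100% = wells lacking GSTO1-1 enzyme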
# GSTO1 inh conf: GSTO1 (human) inhibition, confirmation; shares compounds with GSTO1 counter; recombinant GSTO1, probe fluorescence polarization; inhibition, % at 5.96 µM; hit rate 54% among 2,400; AID 2176;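 active means inhibition above the primary screen's cutoff, its mean inhibition plus 3 SD, cut at about 35% in these data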;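 further: loss of polarization as inhibitors block binding of rhodamine sulfonate ester activity probe; 0% = GSTO1 with DMSO and 100% = wells lacking GSTO1 enzyme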
# PAD4 FP conf: confirmation of human PAD4 inhibitors; inhibition, % at 6.36 µM; recombinant PAD4, RCA probe fluorescence polarization; AID 488796; shares compounds with PAD4 inh; hit rate 28% among 1,200;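 active means mean inhibition across replicates above the hit cutoff set by the earlier primary screen, cut at about 15% in these data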;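 further: inhibitors block active-site labeling by the probe so polarization falls; 0% = PAD4 with probe and DMSO and 100% = probe without PAD4 enzyme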
# Starred values were filed as active, the others as inactive; i = inactive; nt = no result given. This is a sample that favours compounds with a hit; in the whole collection about 1.6% have one here.
SMILES,PAD4 inh,UCH37 DUB inh,HKDC1 inh,TDP2 absorb,CTSL1 counter,GSTO1 counter,GSTO1 inh conf,PAD4 FP conf
CCN(CC)c1ccc(C=NNC(=S)NCc2ccco2)cc1,nt,-67,nt,nt,nt,nt,nt,nt
CN(C)c1ccc(NC2=C(Cl)C(=O)c3ccccc3C2=O)cc1,28*,13,-21,22,2,94*,89*,16*
O=C(O)CN1C(=O)/C(=C\c2cccc(OCc3ccc(F)cc3)c2)SC1=S,nt,15,18,12,nt,nt,nt,nt
O=C(Nc1ccccc1)NN(C(=O)CCl)c1ccccc1,-2,2,19,4,13,82*,88*,nt
Cc1ccsc1C=NNC(=O)c1ccc2ccccc2c1,nt,2,nt,nt,nt,nt,nt,nt
O=C(CCS(=O)(=O)Cc1ccc(Cl)cc1)NCCCN1CCN(c2ccccc2F)CC1,-5,0,11,6,0,-1,nt,nt
CCOc1ccc(-c2c(C(=O)NN=CC3CC=CCC3)nnn2-c2nonc2N)cc1 (centres undefined),nt,0,nt,nt,nt,nt,nt,nt
Cc1ccc(C(=O)Nc2nnc(CC(=O)N/N=C/c3ccc(O)c(O)c3)s2)cc1,-12,nt,33,1,9,38*,31,nt
CC1=NN(c2ccccc2)C(=O)/C1=C/c1cccc(C)c1,56*,nt,11,79*,-5,59*,12,1
O=C(Nc1ccc2cn[nH]c2c1)c1c(Cl)cccc1Cl,0,2,0,-6,-3,20,nt,nt
CN1C(=O)NC(c2ccccc2[N+](=O)[O-])C2=C1CCCC2=O (centres undefined),102*,6,-1,11,6,71*,38*,62*
O=C(NCCO)c1ccc2nc(-c3ccco3)c(-c3ccco3)nc2c1,30*,-39,17,47*,9,75*,57*,-5
Cn1nc([N+](=O)[O-])c(C(C#N)c2nc3ccccc3n2C)c(Cl)c1=O (centres undefined),26*,6,-2,-4,-4,63*,31,17*
Cc1cc(C(=O)O)ccc1-n1c(C)ccc1C,9,nt,nt,nt,1,46*,20,nt
O=C(CCl)Nc1ccccc1Sc1ccc(Cl)cc1,7,4,12,-7,21*,90*,94*,nt
O=C(NN=Cc1ccc(O)c(O)c1)c1cccc(S(=O)(=O)N2CCCC2)c1,nt,10,nt,nt,nt,nt,nt,nt
COC(=O)/C(=C/Nc1ccc(O)cc1)[N+](=O)[O-],68*,7,8,7,2,75*,6,2
CC(CC(=O)Nc1ccc(Cl)cc1Cl)=NNC(=O)C(=O)NCCO,nt,4,nt,nt,nt,nt,nt,nt
CCCc1nc(SCC(=O)Nc2nnc(CC)s2)c2c(C)c(C)sc2n1,-1,1,-6,11,-1,31,nt,nt
COc1ccc(CCn2c(Br)nc3c2c(=O)[nH]c(=O)n3C)cc1,-13,0,-1,5,0,8,nt,nt
COc1ccc(C=NNC(=O)CNc2ccc(Br)cc2)c(C(=O)O)c1OC,nt,2,nt,nt,nt,nt,nt,nt
Oc1c(Br)cc(C=Nc2ccc3nc(-c4ccccc4)[nH]c3c2)c(O)c1Br,37*,-82,7,3,4,53*,42*,10
Cc1noc(NS(=O)(=O)c2ccc(NC(=O)C34CC5CC(C3)CC(n3cnc(Cl)n3)(C5)C4)cc2)c1C,-2,1,-5,-8,-3,6,nt,nt
COc1ccc(/C=C2/C(=O)N(c3ccccc3)N=C2C)cc1,57*,5,2,nt,-2,47*,11,3
CC(c1ccccc1)N1C(=O)c2cccnc2C1=O (centres undefined),-5,4,-3,4,0,7,nt,nt
CCCCCOC(=O)c1c(N)n(CCOC)c2nc3ccccc3nc12,26*,i,14,14,-3,65*,18,-10
COC(=O)CCC(=O)OC1(C)C(=O)C=C2C=C(C3CC3)N(CCCOC(C)C)C=C2C1=O (centres undefined),30*,4,20,nt,15,59*,15,-7
O=C(O)c1ccccc1C=NNc1nc(N2CCCCC2)nc(N2CCCCC2)n1,nt,2,nt,nt,nt,nt,nt,nt
Cc1ccc(NN=C(C#N)C(=N)N2CCOCC2)cc1,nt,14,nt,nt,nt,nt,nt,nt

# Screening data (PubChem BioAssay)
